The results in this text go back to ChEMBL document CHEMBL1127559, “Syntheses and anticholinesterase activity of tetrahydrobenzazepine carbamates” (J Med Chem, 1994).

Data set [1] is filed under the species Mus musculus. Description: Minimal dose to produce side effects was determined for diarrhea. The format is functional. In short, it runs like this: (§1)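 Mice fasted overnight, dosed ip or po at 10 mL/kg and housed singly in novel cages. Salivation, tremor and diarrhea each scored on a 5-point scale at 15, 30 and 60 min post-dose. Value is the minimal dose producing the sign.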

For data set [2], the species on record is Mus musculus. Description: Minimal dose to produce side effects was determined for salivation. It is filed as functional. In outline: as §1
Data set [3] is filed under the species Mus musculus. Description: Minimal dose to produce side effects was determined for tremor. It is filed as functional. In outline: as §1
Data set [4] is described as follows: Lethal dose was measured at 24 hour in mice following intraperitoneal administration. As to conditions: mouse, in vivo, ip. The format is toxicity, organism-based. In short, it runs like this:
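Mice fasted overnight and dosed ip at 10 mL/kg, then housed singly in novel cages. Lethality scored over 24 h using at least four dose levels with nine animals per dose. LD50 calculated by Spearman-Karber.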

In data set [5] the target is Acetylcholinesterase (Homo sapiens, UniProt P22303). Description: In vitro inhibitory activity against human acetylcholinesterase. It is filed as functional.
The species named for data set [6] is Mus musculus. Description: Minimal dose to produce side effects was determined for diarrhea in mice. The format is functional. In short, it runs like this: as §1
The species named for data set [7] is Mus musculus. Description: Minimal dose to produce side effects was determined for salivation in mice. It is filed as functional. In outline:
as §1

The species named for data set [8] is Mus musculus. Description: Minimal dose to produce side effects was determined for tremor in mice. It is filed as functional. In outline: as §1

Chain of Acetylcholinesterase (P22303 whole entry): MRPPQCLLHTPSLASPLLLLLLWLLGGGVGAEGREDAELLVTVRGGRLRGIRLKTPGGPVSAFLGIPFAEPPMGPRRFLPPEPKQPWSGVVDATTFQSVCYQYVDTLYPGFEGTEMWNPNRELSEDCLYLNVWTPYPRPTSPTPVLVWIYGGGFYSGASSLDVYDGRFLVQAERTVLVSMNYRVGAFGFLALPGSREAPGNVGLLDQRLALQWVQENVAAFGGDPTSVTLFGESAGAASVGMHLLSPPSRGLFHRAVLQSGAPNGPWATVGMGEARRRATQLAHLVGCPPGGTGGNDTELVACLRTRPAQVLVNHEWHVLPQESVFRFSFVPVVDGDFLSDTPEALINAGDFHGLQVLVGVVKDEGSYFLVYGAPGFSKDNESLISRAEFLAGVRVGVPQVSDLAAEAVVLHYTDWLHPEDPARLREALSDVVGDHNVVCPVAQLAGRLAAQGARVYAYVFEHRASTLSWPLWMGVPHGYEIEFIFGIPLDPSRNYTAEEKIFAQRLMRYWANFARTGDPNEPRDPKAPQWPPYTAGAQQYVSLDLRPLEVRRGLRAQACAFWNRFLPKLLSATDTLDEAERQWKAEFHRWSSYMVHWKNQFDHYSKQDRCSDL

In general, LD50 refers to the dose expected to kill half of the subjects tested. A word on the IC50: it is the concentration needed to halve the response being measured. Low values mean greater potency, high ones weaker potency. With `CCCCCCCNC(=O)Oc1ccc2c(c1)C1CCN(CC)C2C1` (stereo unspecified), the values for the Dose in data set [1], in data set [2] and in data set [3] were 3.2 mg/kg, 17.8 mg/kg and 17.8 mg/kg, respectively. The 50% lethal dose (LD50) at 24 h in data set [4] was found to be 22 mg/kg. Also, the IC50 in data set [5] worked out at 169 nM.
`CCCCCCCNC(=O)Oc1ccc2c(c1)C1(C)CCN(CC)C2C1` (stereo unspecified): the Dose in data set [1] is 1 mg/kg; in data set [3], 1.8 mg/kg. This compound also showed an LD50 at 24 h in data set [4] of 4 mg/kg. Moreover, in data set [5], the 50% inhibitory concentration (IC50) came to 159 nM.
Consider `CCCCCCNC(=O)Oc1ccc2c(c1)C1CCN(CC)C2C1` (stereo unspecified), for which the values for the Dose in data set [1], in data set [2] and in data set [3] were 1.8 mg/kg, 3.2 mg/kg and 3.2 mg/kg, respectively. The LD50 at 24 h in data set [4] stood at 9 mg/kg. Moreover, the IC50 in data set [5] came out at 125 nM.
Regarding `CCCCCCNC(=O)Oc1ccc2c(c1)[C@]1(C)CCN(CC)[C@@H]1C2`, the Dose is 1.8 mg/kg in data set [1], 3.2 mg/kg in data set [2] and 3.2 mg/kg in data set [3]. Further, the median lethal dose (LD50) at 24 h in data set [4] is 4 mg/kg.
For the compound `CCN1CCC2CC1c1ccc(OC(=O)NC)cc12` (stereo unspecified), the 50% lethal dose (LD50) at 24 h in data set [4] was determined as 1 mg/kg. The compound further showed a concentration for half-maximal inhibition (IC50) in data set [5] of 171 nM.
As to `CCCCNC(=O)Oc1ccc2c(c1)C1CCN(CC)C2C1` (stereo unspecified), the IC50 in data set [5] came out at 206 nM.
In the case of `CCCCCCNC(=O)Oc1ccc2c(c1)C1CCN(C)C2C1` (stereo unspecified), the results for the Dose in data set [2] and in data set [3] were 5.6 mg/kg and 3.2 mg/kg, respectively. The compound further displayed an LD50 at 24 h in data set [4] of 6 mg/kg.
In the case of `CCCCCCCNC(=O)Oc1ccc2c(c1)C1CCN(C)C2C1` (stereo unspecified), the Dose in data set [2] and in data set [3] was 10 mg/kg in each case. Further, the LD50 at 24 h in data set [4] turned out to be 18 mg/kg. In data set [5], this compound displayed a concentration for half-maximal inhibition (IC50) of 143 nM.
For the compound `CCCCCCNC(=O)Oc1ccc2c(c1)C1(C)CCN(CC)C2C1` (stereo unspecified), in data set [4], the LD50 at 24 h was found to be 9 mg/kg. Moreover, in data set [5], the half-inhibitory concentration (IC50) turned out to be 133 nM.
In the case of `CCCCCCCNC(=O)Oc1ccc2c(c1)[C@]1(C)CCN(C)[C@@H]1N2C` [EPTASTIGMINE], the Dose in data set [1] came to 1.8 mg/kg; in data set [2] it was 10 mg/kg; in data set [3], 10 mg/kg.
As for `CNC(=O)Oc1ccc2c(c1)[C@]1(C)CCN(C)[C@@H]1N2C` [PHYSOSTIGMINE], the Dose in data set [6], in data set [7] and in data set [8] was 0.32 mg/kg each time.
